{"source": "ChEMBL document CHEMBL4257566", "about": "“Design, synthesis and structure-based optimization of novel isoxazole-containing benzamide derivatives as FtsZ modulators” (Eur J Med Chem, 2018)", "key": {"[1]": {"molecular_target": "T1, Cell division protein FtsZ (Bacillus subtilis (strain 168)) (UniProt P17865)", "T1 sequence (whole entry)": "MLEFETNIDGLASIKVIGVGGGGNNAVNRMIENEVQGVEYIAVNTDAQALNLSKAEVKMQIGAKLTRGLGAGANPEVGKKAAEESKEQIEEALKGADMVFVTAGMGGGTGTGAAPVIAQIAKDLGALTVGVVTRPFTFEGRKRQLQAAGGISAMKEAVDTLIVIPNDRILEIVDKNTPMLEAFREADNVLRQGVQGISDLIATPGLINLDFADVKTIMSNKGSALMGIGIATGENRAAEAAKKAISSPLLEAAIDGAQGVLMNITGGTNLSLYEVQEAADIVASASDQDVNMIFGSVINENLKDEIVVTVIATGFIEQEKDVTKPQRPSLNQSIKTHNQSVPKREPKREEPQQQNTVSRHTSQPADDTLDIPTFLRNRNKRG", "experiment": "Induction of Bacillus subtilis FtsZ assessed as increase in size of polymer at 10 ug/ml after 20 mins by transmission electron microscopic analysis", "method_in_brief": "(§1)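 Purified B. subtilis FtsZ incubated with or without compound at room temperature for 20 min in polymerization buffer (50 mM MES, 50 mM KCl, 2 mM magnesium acetate, 1 mM GTP). Samples put on glow-discharged Formvar/carbon copper grids, negatively stained with 1% phosphotungstic acid for 1 min, imaged by TEM at 100 kV.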"}, "[2]": {"molecular_target": "T1, Cell division protein FtsZ (Bacillus subtilis (strain 168))", "experiment": "Induction of Bacillus subtilis FtsZ assessed as increase in thickness of polymer size at 10 ug/ml after 20 mins by transmission electron microscopic analysis", "method_in_brief": "as §1"}, "Staphylococcus aureus [3]": {"tested_on": "Staphylococcus aureus", "experiment": "Selectivity ratio of MBC for Staphylococcus aureus ATCC 25923 to MIC for Staphylococcus aureus ATCC 25923", "format": "functional"}, "Staphylococcus aureus [4]": {"tested_on": "Staphylococcus aureus", "experiment": "Bactericidal activity against Staphylococcus aureus ATCC 25923 incubated for 24 hrs followed by plating onto tryptic soy agar plates and further incubated for 24 hrs by broth microdilution based CLSI method", "format": "functional", "conditions": "ATCC 25923, 24 h"}, "Bacillus subtilis [5]": {"tested_on": "Bacillus subtilis", "experiment": "Potency index, ratio of PC190723 MIC to test compound MIC for antibacterial activity against Bacillus subtilis ATCC 9372 after 24 hrs by broth microdilution based CLSI method"}, "Staphylococcus aureus [6]": {"tested_on": "Staphylococcus aureus", "experiment": "Bactericidal activity against clinical isolate of penicillin-resistant Staphylococcus aureus incubated for 24 hrs followed by plating onto tryptic soy agar plates and further incubated for 24 hrs by broth microdilution based CLSI method", "format": "functional", "method_in_brief": "(§2)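 MBC taken from the CLSI broth microdilution plates. These held 2-fold serial dilutions from 64 to 0.125 µg/mL in cation-adjusted Mueller-Hinton broth, seeded with log-phase bacteria and incubated aerobically for 24 h at 37 °C. Well aliquots were plated on TSA and colonies counted after 24 h. MBC is the lowest concentration giving a ≥3-log CFU reduction.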"}, "Staphylococcus aureus [7]": {"tested_on": "Staphylococcus aureus", "experiment": "Antibacterial activity against clinical isolate of penicillin-resistant Staphylococcus aureus after 24 hrs by broth microdilution based CLSI method", "format": "functional"}, "[8]": {"molecular_target": "T1, Cell division protein FtsZ (Bacillus subtilis (strain 168))", "experiment": "Induction of Bacillus subtilis FtsZ assessed as increase in bundling of protofilament at 10 ug/ml after 20 mins by transmission electron microscopic analysis", "method_in_brief": "as §1"}, "Pseudomonas aeruginosa": {"tested_on": "Pseudomonas aeruginosa", "experiment": "Antibacterial activity against Pseudomonas aeruginosa ATCC 27853 after 24 hrs by broth microdilution based CLSI method", "format": "functional", "conditions": "ATCC 27853, 24 h"}, "Staphylococcus aureus [9]": {"tested_on": "Staphylococcus aureus", "experiment": "Selectivity ratio of MBC for methicillin-resistant Staphylococcus aureus ATCC 43300 to MIC for methicillin-resistant Staphylococcus aureus ATCC 43300", "format": "functional", "method_in_brief": "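Ratio of MBC to MIC. Both come from the same CLSI broth microdilution run: 2-fold dilutions from 64 to 0.125 µg/mL in CAMH broth, 24 h at 37 °C. MIC is the last well without turbidity. MBC is the lowest concentration giving a ≥3-log CFU drop after plating on TSA for 24 h. Ratio 1–2 is read as bactericidal, ≥8 as bacteriostatic.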"}, "[10]": {"molecular_target": "T1, Cell division protein FtsZ (Bacillus subtilis (strain 168))", "experiment": "Induction of Bacillus subtilis FtsZ polymerization at 10 ug/ml in presence of GTP by microtiter plate-based light-scattering assay", "method_in_brief": "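Recombinant purified B. subtilis FtsZ (5 µM) with 1 mM GTP in 50 mM MES, 50 mM KCl, 2 mM magnesium acetate, compound 0–10 µg/mL. Polymerization followed as light scattering (A340) continuously at 25 °C for 30 min. DMSO vehicle and a non-FtsZ control were included.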"}, "Bacillus subtilis [11]": {"tested_on": "Bacillus subtilis", "experiment": "Antibacterial activity against Bacillus subtilis ATCC 9372 after 24 hrs by broth microdilution based CLSI method", "format": "functional", "conditions": "ATCC 9372, 24 h"}, "Staphylococcus aureus [12]": {"tested_on": "Staphylococcus aureus", "experiment": "Bactericidal activity against methicillin-resistant Staphylococcus aureus ATCC 43300 assessed as reduction in viable bacterial count at 4 times MIC after 6 hrs by time-kill assay", "format": "functional, organism-based", "method_in_brief": "(§3)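 Growing culture diluted to about 10⁶ CFU/mL in CAMH broth containing compound, then shaken at 37 °C. At set times, samples were serially diluted tenfold in CAMH broth and three dilutions plated on TSA. CFU/mL counted after 24 h at 37 °C. Detection limit 10³ CFU/mL. Points are the mean of two independent runs, with SD.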"}, "Staphylococcus aureus [13]": {"tested_on": "Staphylococcus aureus", "experiment": "Antibacterial activity against Staphylococcus aureus ATCC 25923 after 24 hrs by broth microdilution based CLSI method", "format": "functional", "conditions": "ATCC 25923, 24 h"}, "Mus musculus": {"tested_on": "Mus musculus", "experiment": "Toxicity in mouse infected with methicillin-resistant Staphylococcus aureus ATCC 43300 assessed as mouse death at 30 mg/kg, ip administered 0.1, 3, 6, 9 and 12 hrs postinfection and measured after 1 week", "format": "organism-based", "conditions": "in vivo, 168 h", "method_in_brief": "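KM mice (about 20 g) infected i.v. with 5.4 × 10⁷ CFU MRSA in 0.1 mL saline. Dosing i.p. in vehicle of 1% DMAC, 30% TEG, 7% HPβCD in water (final), with a vehicle-only group. Deaths recorded for one week after bacterial inoculation.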"}, "Staphylococcus aureus [14]": {"tested_on": "Staphylococcus aureus", "experiment": "Bactericidal activity against methicillin-resistant Staphylococcus aureus ATCC 43300 assessed as reduction in viable bacterial count at 0.5 times MIC after 24 hrs by time-kill assay", "format": "functional, organism-based", "method_in_brief": "as §3"}, "Escherichia coli": {"tested_on": "Escherichia coli", "experiment": "Antibacterial activity against Escherichia coli ATCC 25922 after 24 hrs by broth microdilution based CLSI method", "format": "functional", "conditions": "ATCC 25922, 24 h"}, "Staphylococcus aureus [15]": {"tested_on": "Staphylococcus aureus", "experiment": "Antibacterial activity against methicillin-resistant Staphylococcus aureus ATCC 43300 after 24 hrs by broth microdilution based CLSI method", "format": "functional", "conditions": "ATCC 43300, 24 h"}, "HeLa": {"tested_on": "HeLa", "experiment": "Cytotoxicity in human HeLa cells assessed as reduction in cell viability after 36 hrs by MTT assay", "format": "cell-based", "method_in_brief": "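HeLa cells seeded at 10⁴ cells/well and left overnight, then exposed to compound for 36 h. MTT (5 mg/mL solution) added for 4 h at 37 °C, medium replaced by DMSO for 10 min, absorbance read at 570 nm.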"}, "Staphylococcus aureus [16]": {"tested_on": "Staphylococcus aureus", "experiment": "Antibacterial activity against methicillin-resistant Staphylococcus aureus ATCC 43300 infected in mouse assessed as reduction of bacterial burden in blood at 30 mg/kg, ip administered 0.1, 3, 6, 9 and 12 hrs postinfection and measured at 24 hrs post last dose", "format": "functional, organism-based"}, "Bacillus pumilus [17]": {"tested_on": "Bacillus pumilus", "experiment": "Antibacterial activity against Bacillus pumilus CMCC63202 after 24 hrs by broth microdilution based CLSI method", "format": "functional", "conditions": "CMCC63202, 24 h"}, "Staphylococcus aureus [18]": {"tested_on": "Staphylococcus aureus", "experiment": "Bactericidal activity against methicillin-resistant Staphylococcus aureus ATCC 43300 incubated for 24 hrs followed by plating onto tryptic soy agar plates and further incubated for 24 hrs by broth microdilution based CLSI method", "format": "functional", "conditions": "ATCC 43300, 24 h", "method_in_brief": "as §2"}, "Bacillus pumilus [19]": {"tested_on": "Bacillus pumilus", "experiment": "Antibacterial activity against Bacillus pumilus CMCC63202 assessed as increase in bacterial cell length at 0.5 times MIC after 18 hrs by phase-contrast optical microscopic analysis", "format": "functional, organism-based", "method_in_brief": "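Harvested cells resuspended in PBS, spotted on poly-L-lysine (0.1% w/v) coated slides and cell length examined by phase-contrast microscopy at 40 magnification.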"}, "Bacillus pumilus [20]": {"tested_on": "Bacillus pumilus", "experiment": "Potency index, ratio of PC190723 MIC to test compound MIC for Bacillus pumilus CMCC63202 after 24 hrs by broth microdilution based CLSI method", "format": "functional"}, "Staphylococcus aureus [21]": {"tested_on": "Staphylococcus aureus", "experiment": "Bactericidal activity against methicillin-resistant Staphylococcus aureus ATCC 43300 assessed as reduction in viable bacterial count at 1 to 2 times MIC after 12 hrs by time-kill assay", "format": "functional", "method_in_brief": "as §3"}}, "note": "The source made the active and inactive calls. The rule behind the calls is not given here."}
{"smiles": "CC(C)(C)c1ccc(-c2cc(COc3ccc(F)c(C(N)=O)c3F)no2)cc1", "values": [{"measurement": "Activity", "setting": "[1]", "value": "Active"}, {"measurement": "Activity", "setting": "[2]", "value": "Active"}, {"measurement": "Ratio", "setting": "Staphylococcus aureus [3]", "value": 2}, {"measurement": "MBC", "setting": "Staphylococcus aureus [4]", "value": 4, "unit": "mg/L"}, {"measurement": "Ratio", "setting": "Bacillus subtilis [5]", "value": 32}, {"measurement": "MBC", "setting": "Staphylococcus aureus [6]", "value": 8, "unit": "mg/L"}, {"measurement": "MIC", "setting": "Staphylococcus aureus [7]", "value": 4, "unit": "mg/L"}, {"measurement": "Activity", "setting": "[8]", "value": "Active"}, {"measurement": "MIC", "setting": "Pseudomonas aeruginosa", "value": "> 64", "unit": "mg/L"}, {"measurement": "Ratio", "setting": "Staphylococcus aureus [9]", "value": 1}, {"measurement": "Activity", "setting": "[10]", "value": "Active"}, {"measurement": "MIC", "setting": "Bacillus subtilis [11]", "value": 0.015, "unit": "mg/L"}, {"measurement": "Activity", "setting": "Staphylococcus aureus [12]", "value": "Active"}, {"measurement": "MIC", "setting": "Staphylococcus aureus [13]", "value": 2, "unit": "mg/L"}, {"measurement": "Activity", "setting": "Mus musculus", "value": "Non-Toxic"}, {"measurement": "Activity", "setting": "Staphylococcus aureus [14]", "value": "inactive"}, {"measurement": "MIC", "setting": "Escherichia coli", "value": "> 64", "unit": "mg/L"}, {"measurement": "MIC", "setting": "Staphylococcus aureus [15]", "value": 2, "unit": "mg/L"}, {"measurement": "IC50", "setting": "HeLa", "value": "> 128", "unit": "mg/L"}, {"measurement": "Activity", "setting": "Staphylococcus aureus [16]", "value": "Active"}, {"measurement": "MIC", "setting": "Bacillus pumilus [17]", "value": 0.03, "unit": "mg/L"}, {"measurement": "MBC", "setting": "Staphylococcus aureus [18]", "value": 2, "unit": "mg/L"}, {"measurement": "Activity", "setting": "Bacillus pumilus [19]", "value": "Active"}, {"measurement": "Ratio", "setting": "Bacillus pumilus [20]", "value": 32}, {"measurement": "viable count", "setting": "Staphylococcus aureus [21]", "value": 1000, "unit": "CFU/mL"}]}
